According to ChEMBL document CHEMBL1125277, “Novel cerebroprotective agents with central nervous system stimulating activity. 1. Synthesis and pharmacology of 1-amino-7-hydroxyindan derivatives” (1991):

Key:
Type in all cases: functional
Mus musculus [1] = test: Antihypoxic effect by the survival time (SVT) in mice at a dose of 30 mg/kg administered subcutaneously in mice; design: unit: % of control; details: route subcutaneous
Method in brief: (§1)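 Male ICR mice (20–30 g), groups of 10, dosed 0.25 h (iv, sc or ip) or 1 h (oral) before test. Mice placed in desiccator evacuated to 210 mmHg. Survival time measured from pump start to cessation of respiration, capped at 900 s. Activity expressed as % of control survival time; Wilcoxon sum test.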

Mus musculus [2] = test: Antihypoxic effect tested by the survival time (SVT) in mice at a dose of 100 mg/kg; method in brief: as §1
Mus musculus [3] = test: Antihypoxic effect by the survival time (SVT) in mice at a dose of 100 mg/kg administered intraperitoneally in mice; method in brief: as §1
Mus musculus [4] = test: Time of recovery of righting reflux (RRT) in seconds was measured after administration of 100 mg/kg orally in mice for the promotional effect on recovery from coma
Method in brief: (§2)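 Male ICR mice (20–30 g) were dosed orally 1 h before concussion was induced, and saline-dosed mice served as controls. Times to recovery of righting reflex and of spontaneous movement were recorded in seconds. Brains were examined post mortem, and mice with contused brain wounds were excluded. Statistics used the Wilcoxon sum test.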

Mus musculus [5] = test: Time of recovery of spontaneous movement (SMT) in seconds was measured after administration of 100 mg/kg orally in mice for the promotional effect on recovery from coma; method in brief: as §2
Mus musculus [6] = test: Antihypoxic effect by the survival time (SVT) in mice at a dose of 30 mg/kg administered intraperitoneally in mice; details: route intraperitoneal; method in brief: as §1
Mus musculus [7] = test: Time of recovery of righting reflux (RRT) in seconds was measured after administration of 2.5 mg/kg intravenously in mice for the promotional effect on recovery from coma; details: route intravenous
Method in brief: (§3)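 This is the concussion-induced coma model in male ICR mice (20–30 g), with saline-treated controls. Righting-reflex and spontaneous-movement recovery times were recorded in seconds. Animals with contused brain wounds at post-mortem were excluded. Groups were compared by Wilcoxon sum test.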

Mus musculus [8] = test: Antihypoxic effect by the survival time (SVT) in mice at a dose of 3 mg/kg administered intravenously in mice; details: route intravenous; method in brief: as §1
Mus musculus [9] = test: Time of recovery of spontaneous movement (SMT) in seconds was measured after administration of 2.5 mg/kg intravenously in mice for the promotional effect on recovery from coma; details: route intravenous; method in brief: as §3
Mus musculus [10] = test: Time of recovery of spontaneous movement (SMT) in seconds was measured after administration of 200 mg/kg perorally in mice for the promotional effect on recovery from coma; details: route oral; method in brief: as §2
Mus musculus [11] = test: Time of recovery of righting reflux (RRT) in seconds was measured after administration of 200 mg/kg perorally in mice for the promotional effect on recovery from coma; details: route oral; method in brief: as §2
Mus musculus [12] = test: Time of recovery of righting reflux (RRT) in seconds was measured after administration of 40 mg/kg intraperitoneally in mice for the promotional effect on recovery from coma; details: route intraperitoneal
Method in brief: (§4)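 Male ICR mice (20–30 g); concussion-induced coma model of head injury. Control mice received the same amount of physiological saline. Brains examined post mortem and mice with contused wounds excluded. Recovery times in seconds (righting reflex or spontaneous movement) expressed as % of control; Wilcoxon sum test.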

Mus musculus [13] = test: Antihypoxic effect by the survival time (SVT) in mice at a dose of 40 mg/kg administered intraperitoneally in mice; details: route intraperitoneal; method in brief: as §1
Mus musculus [14] = test: Time of recovery of spontaneous movement (SMT) in seconds was measured after administration of 40 mg/kg intraperitoneally in mice for the promotional effect on recovery from coma; details: route intraperitoneal; method in brief: as §4

| Compound | SVT (Mus musculus [1]) | SVT (Mus musculus [2]) | RRT (Mus musculus [4]; route oral) [s] | SMT (Mus musculus [5]; route oral) [s] | also measured |
| --- | --- | --- | --- | --- | --- |
| CC(=O)Nc1cc(C)c2c(c1O)C(N)CC2.Cl (configuration not stated) | 46.8 | – | – | – | – |
| VITAMIN E | – | 178 | – | – | SVT (Mus musculus [3]): 96.7; RRT (Mus musculus [4]): 92.2 s; SMT (Mus musculus [5]): 83.5 s |
| Cc1cc(C(C)(C)C)c(O)c2c1CCC2N.Cl (configuration not stated) | – | – | 90.6 | 113.5 | SVT (Mus musculus [6]): 252.8 |
| COc1c(C)cc(C)c2c1C(N)C(C)(C)C2.Cl (configuration not stated) | – | 164.3 | 43.6 | 39.2 | – |
| Cc1cc(C)c2c(c1O)C(N)C(C)(Cc1ccccc1)C2.Cl.O (configuration not stated) | – | 197 | 33 | 28.8 | – |
| Cc1cc(C)c2c(c1O)C(N)C(c1ccccc1Cl)C2.Cl (configuration not stated) | – | 151 | 35.8 | 33.8 | – |
| NC(=O)[C@@H]1CCCN1C(=O)[C@H](Cc1c[nH]cn1)NC(=O)[C@@H]1CCC(=O)N1 [PROTIRELIN] | – | – | – | – | RRT (Mus musculus [7]): 40.8 s; SVT (Mus musculus [8]): 43.4; SMT (Mus musculus [9]): 40.9 s |
| Cc1cc(CC(C)C)c(O)c2c1CCC2N.Cl (configuration not stated) | 281.4 | 149.9 | 59.3 | 76.1 | – |
| Cc1cc(C)c2c(c1O)C(N)C(C)(c1ccccc1)C2.Cl (configuration not stated) | – | 171.6 | 34.1 | 34.7 | – |
| Cc1cc(C)c2c(c1O)C(N)C(C)C2.Cl (configuration not stated) | – | 237.7 | 79.1 | 71 | – |
| CCc1cc(C)c2c(c1O)C(N)C(c1ccccc1)C2.Cl (configuration not stated) | – | 97.4 | 89.2 | 94.4 | – |
| Cc1cc(I)c(O)c2c1CCC2N.Cl (configuration not stated) | 184.6 | – | 81.1 | 92.3 | – |
| Cc1ccccc1C1Cc2c(C)cc(C)c(O)c2C1N.Cl (configuration not stated) | – | 161.3 | 44.4 | 45.9 | – |
| Cc1cc(C)c2c(c1O)C(N)C(c1ccccc1)C2.Cl (configuration not stated) | – | 149.1 | 31.1 | 37.6 | SVT (Mus musculus [6]): 185.7 |
| Cc1cc(CN)c(O)c2c1CCC2N.Cl (configuration not stated) | 74.3 | 110.2 | 69.9 | 79.3 | – |
| Cc1cc([N+](=O)[O-])c(O)c2c1CCC2N.Cl (configuration not stated) | 189.7 | – | – | – | – |
| CC(C)(C)c1cc(C(C)(C)C)c2c(c1O)C(N)CC2.Cl (configuration not stated) | – | 119.2 | 160.2 | 157.6 | SVT (Mus musculus [6]): 171.3 |
| Cl.NC1CCc2c(Cl)cc(Cl)c(O)c21 (configuration not stated) | 65.8 | – | – | – | – |
| Cc1cc(C(C)(C)C)c(O)c(C(C)(C)C)c1 [BUTYLATED HYDROXYTOLUENE] | – | 87.6 | 69.6 | 80.9 | SVT (Mus musculus [3]; route intraperitoneal): 358.8 |

| Compound | SVT (Mus musculus [1]) | SVT (Mus musculus [2]) | RRT (Mus musculus [4]; route oral) [s] | SMT (Mus musculus [5]; route oral) [s] | also measured |
| --- | --- | --- | --- | --- | --- |
| Cl.NC1CCc2c(O)cccc21 (configuration not stated) | – | 103.9 | – | – | – |
| CNC1CCc2c(C)cc(C)c(O)c21.Cl (configuration not stated) | 177.5 | – | 57.9 | 55.8 | – |
| Cc1cc(C)c2c(c1O)C(N)C(Cc1ccccc1)C2.Cl (configuration not stated) | – | 148 | 47 | 38.6 | – |
| CN(C)CCCN1c2ccccc2CCc2ccccc21.Cl [IMIPRAMINE HYDROCHLORIDE] | – | 67.9 | 113.4 | 115.5 | – |
| CCCc1cc(CC)c2c(c1O)C(N)CC2.Cl (configuration not stated) | 194.3 | 206.8 | 94.4 | 116.3 | – |
| CN(C)CCOC(=O)COc1ccc(Cl)cc1 [MECLOFENOXATE] | – | 106 | – | – | SMT (Mus musculus [10]): 63.8 s; SVT (Mus musculus [8]): 133; RRT (Mus musculus [11]): 53.8 s |
| Cc1cc(C)c2c(c1O)C(N)CC2.Cl (configuration not stated) | 303.4 | 255.7 | 51.4 | 61.4 | – |
| Cl.NC1CCc2cccc(O)c21 (stereo in doubt; 11b) | – | – | – | – | SVT (Mus musculus [2]; 100 mg/kg): 78 |
| Cc1cc(Br)c(O)c2c1CCC2N.Cl (configuration not stated) | 308 | 130.1 | 81.5 | 83.4 | – |
| CCCc1ccc2c(c1O)C(N)CC2.Cl (configuration not stated) | 138 | 158 | 70.5 | 79.5 | – |
| CCC(C)c1cc(C)c2c(c1O)C(N)CC2.Cl (configuration not stated) | 276.5 | 234.8 | 18.9 | 23.3 | – |
| Cl.NC1CCc2cccc(O)c21 (stereo in doubt; 11a) | – | – | 102 | 99.1 | SVT (Mus musculus [2]; 100 mg/kg): 204.8 |
| CCCc1cc(C)c2c(c1O)C(N)CC2.Cl (configuration not stated) | 244.6 | 205.3 | – | – | – |
| Cc1cc(C)c2c(c1O)C(N)C(C)(Cc1ccccc1)C2.Cl (configuration not stated) | – | 167.3 | 29.9 | 32.6 | – |
| Cc1ccc(O)c2c1CCC2N.Cl (configuration not stated) | 157.8 | 98.4 | 40.1 | 42.6 | – |
| CCCC(C)C1(CC)C(=O)N=C([O-])NC1=O.[Na+] (configuration not stated) [PENTOBARBITAL SODIUM] | – | – | – | – | RRT (Mus musculus [12]): 494 s; SVT (Mus musculus [13]): 306.7; SMT (Mus musculus [14]): 283 s |
| CCCCNC1CCc2c(C)cc(C)c(O)c21.Cl (configuration not stated) | – | 187.3 | 55.3 | 57.7 | – |
| Cc1cc(C)c2c(c1O)C(N)C(C)(C)C2.Cl (configuration not stated) | 298.1 | 288 | 37.2 | 53.9 | – |
| COc1c(C)cc(C)c2c1C(N)C(C)(c1ccccc1)C2.Cl (configuration not stated) | – | 117.9 | 25 | 23.9 | – |
